In ChEMBL document CHEMBL1155309, “Synthesis of 3,6-disubstituted 7H-1,2,4-triazolo[3,4-b]-1,3,4-thiadiazines as novel analgesic/anti-inflammatory compounds” (Eur J Med Chem, 2009):

What was measured:
Mus musculus [1] = test: Analgesic activity in BALB/c mouse assessed as decrease in acetic acid-induced writhing at 100 mg/kg, po administered 1 hr prior to acetic acid challenge by Koster's test; format: functional
Procedure, shortened: (§1)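 Test samples suspended in distilled water/0.5% CMC given orally; vehicle to controls. 1 h later, 3% (w/v) acetic acid i.p. (0.1 ml/10 g). Starting 5 min after injection, writhings counted for 10 min. Result expressed as % change from writhing controls. Groups of 4 mice (preliminary 100 mg/kg) or 4–5 mice (50/200 mg/kg). Two-tailed Student's t test.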

Mus musculus [2] = test: Analgesic activity in BALB/c mouse assessed as decrease in acetic acid-induced writhing at 50 mg/kg, po administered 1 hr prior to acetic acid challenge by Koster's test; format: functional; procedure, shortened: as §1
Mus musculus [3] = test: Analgesic activity in BALB/c mouse assessed as decrease in acetic acid-induced writhing at 200 mg/kg, po administered 1 hr prior to acetic acid challenge by Koster's test; format: functional; procedure, shortened: as §1
Mus musculus [4] = test: Antioxidant activity in BALB/c mouse assessed as TBARS level per gram of wet weight of tissue at 200 mg/kg, po; format: functional; set-up: unit: nmol/g
Procedure, shortened: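 Mice dosed orally at 200 mg/kg were killed under ether 8 h after the writhing test and stomachs removed. Tissue extract supernatant obtained by centrifugation (1000×g 10 min, then 2000×g 30 min, 4 °C). Heated with TBA in boiling water for 60 min, TCA added, absorbance read at 532 nm against blank tissue. Calibrated with 1,1,3,3-tetraethoxypropane; reported as nmol TBARS/g wet tissue.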

Mus musculus [5] = test: Acute toxicity in BALB/c mouse assessed as diarrhea and depression at 50 to 200 mg/kg, po after 72 hrs; format: organism-based; set-up: dose 50-200 mg/kg, route oral; settings: in vivo
Mus musculus [6] = test: Antiinflammatory activity in BALB/c mouse assessed as inhibition of carrageenan-induced paw edema at 200 mg/kg, po after 90 mins; format: functional; settings: 1.5 h
Procedure, shortened: (§2)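 Oral dosing in 0.5% CMC/water suspension, vehicle for controls. 1 h later, carrageenan (0.5 mg/25 µl saline) injected subplantar into right hind paw, 25 µl saline into left. Right–left footpad thickness measured by dial callipers every 90 min for 6 h. % inhibition = [(n − n′)/n]×100 versus control. Groups of 3 (100 mg/kg screen) or 4–5 mice.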

Mus musculus [7] = test: Antiinflammatory activity in BALB/c mouse assessed as inhibition of carrageenan-induced paw edema at 200 mg/kg, po after 270 mins; format: functional; settings: 4.5 h; procedure, shortened: as §2
Mus musculus [8] = test: Antiinflammatory activity in BALB/c mouse assessed as inhibition of carrageenan-induced paw edema at 200 mg/kg, po after 360 mins; format: functional; settings: 6 h; procedure, shortened: as §2
Mus musculus [9] = test: Antiinflammatory activity in BALB/c mouse assessed as inhibition of carrageenan-induced paw edema at 200 mg/kg, po after 270 mins; settings: 4.5 h
Mus musculus [10] = test: Antiinflammatory activity in BALB/c mouse assessed as inhibition of carrageenan-induced paw edema at 100 mg/kg, po after 180 mins; settings: 3 h
Mus musculus [11] = test: Antiinflammatory activity in BALB/c mouse assessed as inhibition of carrageenan-induced paw edema at 100 mg/kg, po after 90 mins; format: functional; settings: 1.5 h; procedure, shortened: as §2
Mus musculus [12] = test: Antiinflammatory activity in BALB/c mouse assessed as inhibition of carrageenan-induced paw edema at 100 mg/kg, po after 180 mins; format: functional; settings: 3 h; procedure, shortened: as §2
Mus musculus [13] = test: Antiinflammatory activity in BALB/c mouse assessed as inhibition of carrageenan-induced paw edema at 100 mg/kg, po after 270 mins; format: functional; settings: 4.5 h; procedure, shortened: as §2
Mus musculus [14] = test: Antiinflammatory activity in BALB/c mouse assessed as inhibition of carrageenan-induced paw edema at 100 mg/kg, po after 360 mins; format: functional; settings: 6 h; procedure, shortened: as §2
Mus musculus [15] = test: Antiinflammatory activity in BALB/c mouse assessed as inhibition of carrageenan-induced paw edema at 50 mg/kg, po after 90 mins; format: functional; settings: 1.5 h; procedure, shortened: as §2
Mus musculus [16] = test: Gastrointestinal toxicity in BALB/c mouse assessed as acute ulcerogenic risk at 200 mg/kg, po; format: organism-based; set-up: dose 200 mg/kg, route oral; settings: in vivo
Procedure, shortened: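 Mice, fasted overnight with free water, received 200 mg/kg orally as a suspension in distilled water with 0.5% carboxymethyl cellulose, in groups of 4–5. They were first used in the acetic acid writhing test. Eight hours after that test they were killed under deep ether anaesthesia, and their stomachs were removed and scored for ulcers. Acetylsalicylic acid 200 mg/kg was the reference.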

| Structure (SMILES) | inhibition in vivo at 100 mg/kg (Mus musculus [1]) | inhibition in vivo at 50 mg/kg (Mus musculus [2]) | inhibition in vivo at 200 mg/kg (Mus musculus [3]) | Activity (Mus musculus [4]) | Activity (Mus musculus [5]) | inhibition in vivo at 200 mg/kg (Mus musculus [6]) | inhibition in vivo at 200 mg/kg (Mus musculus [7]) | inhibition in vivo at 200 mg/kg (Mus musculus [8]) | inhibition in vivo at 200 mg/kg (Mus musculus [9]) | inhibition in vivo at 100 mg/kg (Mus musculus [10]) | inhibition in vivo at 100 mg/kg (Mus musculus [11]) | inhibition in vivo at 100 mg/kg (Mus musculus [12]) | inhibition in vivo at 100 mg/kg (Mus musculus [13]) | inhibition in vivo at 100 mg/kg (Mus musculus [14]) | inhibition in vivo at 50 mg/kg (Mus musculus [15]) | Activity (Mus musculus [16]) |
| --- | --- | --- | --- | --- | --- | --- | --- | --- | --- | --- | --- | --- | --- | --- | --- | --- |
| COc1ccc(Cc2nnc3n2N=C(c2ccccc2)CS3)cc1 | 39.5% | 14.3% | 46.4% | 112.3 nmol | Non-toxic |  |  |  |  |  |  |  |  |  |  |  |
| COc1cc(CCc2n[nH]c(=S)n2N)cc(OC)c1OC | 52.4% | 23.1% | 54.2% | 104.3 nmol | Non-toxic | 39.3% | 20.4% | 41.7% |  |  |  |  |  |  |  |  |
| COc1ccc(CCc2nnc3n2N=C(c2ccccc2)CS3)cc1 | 42.8% | 6.4% | 44.2% | 110.8 nmol | Non-toxic |  |  | 37.5% | 50% |  |  |  |  |  |  |  |
| COc1cc(Cc2nnc3n2N=C(c2ccc(F)cc2)CS3)cc(OC)c1OC | 35% | 22.1% | 52.2% | 107.6 nmol | Non-toxic |  |  | 25% | 24.9% | 26.8% |  |  |  |  |  |  |
| COc1cc(CCc2nnc3n2N=C(c2ccc(F)cc2)CS3)cc(OC)c1OC | 43.1% | 35.2% | 56.1% | 105.1 nmol | Non-toxic |  |  | 23% | 46.4% |  | 40.7% | 21.4% | 57.9% | 38.9% | 34.5% |  |
| COc1cc(CCc2nnc3n2N=C(c2ccccc2)CS3)cc(OC)c1OC | 17.1% | 32.4% | 27.5% | 100.3 nmol | Non-toxic |  |  | 29.2% | 46.4% | 38.5% | 31.7% |  |  |  |  |  |
| COc1ccc(Cc2nnc3n2N=C(c2ccc(Cl)cc2)CS3)cc1 | 33% | 9.9% | 39% | 97.9 nmol | Non-toxic |  |  | 38.9% | 25% |  |  |  |  |  |  | Non-toxic |
| COc1ccc(Cc2nnc3n2N=C(c2ccc(F)cc2)CS3)cc1 | 26.3% | 20.5% | 31.5% | 95.4 nmol | Non-toxic |  |  | 41.7% | 53.6% | 34.3% |  |  |  |  |  |  |
| COc1cc(CCc2nnc3n2N=C(c2ccc(Cl)cc2)CS3)cc(OC)c1OC | 50.2% | 28.5% | 54.8% | 101.9 nmol | Non-toxic |  |  | 25% | 39.1% | 36.9% | 29.3% |  | 34.3% |  |  |  |
